We go through one molecule from article PMC3062473 (ChemMedChem, 2010).

SMILES strings stand for the structures. pIC50, pKi: −log10 of the molar value.

Series [1] concerns the target T1, Caspase 4 (Homo sapiens, UniProt P49662).
T1 sequence (P49662 81-270 limits assumed): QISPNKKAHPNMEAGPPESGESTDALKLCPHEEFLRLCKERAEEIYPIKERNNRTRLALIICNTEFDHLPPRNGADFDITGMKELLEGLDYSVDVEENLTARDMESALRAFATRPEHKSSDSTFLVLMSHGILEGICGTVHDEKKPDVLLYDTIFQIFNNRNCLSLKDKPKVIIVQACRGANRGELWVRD
T1 sequence (P49662 290-377 limits assumed): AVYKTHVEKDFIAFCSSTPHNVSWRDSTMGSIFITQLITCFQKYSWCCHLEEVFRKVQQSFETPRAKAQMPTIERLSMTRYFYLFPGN
The settings on record: read-out: Ki caspase 4; cited from earlier work.

Series [2] addresses T2, Caspase 8 (Homo sapiens, UniProt Q14790). The conditions noted are these: read-out: Ki caspase 8; cited from earlier work.
A short description of the next series: Microsomal stability. Type of series: in vitro ADME, human. The settings on record: human, liver microsomes. A digest of the protocol: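 Human microsomal stability, profiled by a contract lab alongside internal control compounds. Includes minus-NADPH and minus-compound control incubations.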
In general terms: Microsomes from liver hold many membrane-bound enzymes, among them those of drug oxidation.

A further series has as its system granzyme B. The settings on record: cited from earlier work.
Another series concerns trypsin. The settings on record: cited from earlier work.
Series [3] addresses T3, Caspase 6 (Homo sapiens, UniProt P55212).
T3 sequence (P55212 24-179 limits assumed): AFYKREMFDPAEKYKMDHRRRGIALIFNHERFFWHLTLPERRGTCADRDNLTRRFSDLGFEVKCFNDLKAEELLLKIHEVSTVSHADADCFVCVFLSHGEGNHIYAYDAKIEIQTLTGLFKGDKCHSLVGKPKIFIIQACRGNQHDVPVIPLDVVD
T3 sequence (P55212 194-293 limits assumed): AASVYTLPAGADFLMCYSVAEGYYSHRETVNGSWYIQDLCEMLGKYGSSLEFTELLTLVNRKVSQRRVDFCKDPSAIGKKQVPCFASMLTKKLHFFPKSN
The conditions noted are these: read-out: Ki caspase 6; cited from earlier work.

In series [4] the target is T4, Caspase 3 (Homo sapiens, UniProt P42574).
T4 sequence (P42574 29-175 limits assumed): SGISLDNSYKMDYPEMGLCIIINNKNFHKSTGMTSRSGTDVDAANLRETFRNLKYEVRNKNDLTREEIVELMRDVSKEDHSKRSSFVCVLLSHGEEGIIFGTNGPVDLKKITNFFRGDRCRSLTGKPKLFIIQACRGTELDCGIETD
T4 sequence (P42574 176-277 limits assumed): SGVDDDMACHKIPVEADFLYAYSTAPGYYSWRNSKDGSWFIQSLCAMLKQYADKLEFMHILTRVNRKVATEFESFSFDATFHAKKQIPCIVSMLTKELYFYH
The settings on record: cited from earlier work.

A further series addresses T5, Caspase 14 (Homo sapiens, UniProt P31944).
T5 sequence (P31944 6-146 limits assumed): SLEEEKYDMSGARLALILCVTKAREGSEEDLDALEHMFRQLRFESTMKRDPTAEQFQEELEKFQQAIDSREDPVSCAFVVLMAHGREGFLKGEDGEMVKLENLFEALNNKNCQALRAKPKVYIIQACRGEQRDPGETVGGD
T5 sequence (P31944 153-242 limits assumed): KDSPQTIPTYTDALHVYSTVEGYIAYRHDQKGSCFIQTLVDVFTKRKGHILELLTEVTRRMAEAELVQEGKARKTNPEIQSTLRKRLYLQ
In words: Reaction Biology caspase panel. The class given is biochemical. The conditions noted are these: read-out: Caspase 14 IC50; (Z-LEHD)2-R110 substrate; three separate experiments.

For series [5], the target named is T1, Caspase 4. The series can be described thus: Reaction Biology caspase panel. The class given is biochemical. The conditions noted are these: read-out: Caspase 4 IC50; (Z-LEHD)2-R110 substrate; three separate experiments.
For a further series, the system named is cathepsin B. The settings on record: cited from earlier work.
For another series, the target named is T6, Caspase 5 (Homo sapiens, UniProt P51878).
T6 sequence (P51878 137-327 limits assumed): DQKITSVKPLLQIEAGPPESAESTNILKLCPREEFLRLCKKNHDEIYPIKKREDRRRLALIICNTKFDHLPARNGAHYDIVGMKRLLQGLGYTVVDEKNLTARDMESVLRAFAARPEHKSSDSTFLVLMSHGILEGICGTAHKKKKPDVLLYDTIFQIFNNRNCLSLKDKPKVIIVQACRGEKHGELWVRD
T6 sequence (P51878 347-434 limits assumed): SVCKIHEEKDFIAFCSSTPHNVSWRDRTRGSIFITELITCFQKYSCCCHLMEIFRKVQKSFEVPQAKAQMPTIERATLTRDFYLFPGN
In words: Reaction Biology caspase panel. The class given is biochemical. The settings on record: read-out: Caspase 5 IC50; (Z-LEHD)2-R110 substrate; three separate experiments.

Series [6] addresses T4, Caspase 3. The series can be described thus: Reaction Biology caspase panel. The class given is biochemical. The settings on record: read-out: Caspase 3 IC50; (Z-DEVD)2-R110 substrate; three separate experiments.
In series [7] the target is T3, Caspase 6. In words: Reaction Biology caspase panel. The class given is biochemical. The conditions noted are these: read-out: Caspase 6 IC50; (Z-DEVD)2-R110 substrate; three separate experiments.
The nature of series [8]: Plasma protein binding, equilibrium dialysis in 100% plasma. The class given is in vitro ADME, human. The conditions noted are these: human plasma, 100% plasma, equilibrium dialysis. (In equilibrium dialysis only unbound substance equilibrates across the membrane.)
For series [9], the target named is T7, Caspase 7 (Homo sapiens, UniProt P55210).
T7 sequence (P55210 24-198 limits assumed): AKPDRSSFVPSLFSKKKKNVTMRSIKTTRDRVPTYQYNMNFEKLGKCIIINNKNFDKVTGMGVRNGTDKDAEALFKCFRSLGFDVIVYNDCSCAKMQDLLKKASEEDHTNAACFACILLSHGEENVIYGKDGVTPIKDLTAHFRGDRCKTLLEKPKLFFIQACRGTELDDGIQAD
T7 sequence (P55210 207-303 limits assumed): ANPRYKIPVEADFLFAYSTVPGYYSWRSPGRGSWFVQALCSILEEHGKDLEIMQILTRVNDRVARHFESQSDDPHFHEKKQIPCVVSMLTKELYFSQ
In words: Reaction Biology caspase panel. The class given is biochemical. The conditions noted are these: read-out: Caspase 7 IC50; (Z-DEVD)2-R110 substrate; three separate experiments.

For series [10], the target named is T2, Caspase 8. In words: Reaction Biology caspase panel. The class given is biochemical. The settings on record: read-out: Caspase 8 IC50; (Z-LEHD)2-R110 substrate; three separate experiments.
Series [11] in a line: Aqueous degradation study by LCMS over 96 hours. Type of series: physicochemical. The settings on record: up to 96 hours.
Series [12] deals with T7, Caspase 7. The conditions noted are these: cited from earlier work.

T2 sequence (Q14790 217-374 limits assumed): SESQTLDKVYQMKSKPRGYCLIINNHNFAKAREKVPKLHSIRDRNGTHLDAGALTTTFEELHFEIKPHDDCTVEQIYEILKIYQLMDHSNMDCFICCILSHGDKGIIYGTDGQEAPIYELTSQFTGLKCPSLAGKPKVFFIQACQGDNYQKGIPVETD
T2 sequence (Q14790 385-479 limits assumed): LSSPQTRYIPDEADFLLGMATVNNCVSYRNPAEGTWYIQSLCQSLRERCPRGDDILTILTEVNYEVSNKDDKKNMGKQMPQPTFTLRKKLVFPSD

Consider `CC(C)(C)[C@H](NC(=O)c1ccc(N)c(Cl)c1)C(=O)N1CCC[C@H]1C(=O)N[C@H](C=O)CC(=O)O` [Compound 2b, reference compound], for which the values for the pKi at Caspase 4 [1], at Caspase 8 [2] and at Caspase 6 [3] were greater than 9.00, 7.00 and 6.25, respectively. Moreover, the “Microsomal Stability CLint” value in the series “Microsomal stability” came out at 6.72 μL/min/mg protein. In addition, the “Microsomal Stability t1/2” value in the series “Microsomal stability” came out at 3.43 h. Further, the “activity against granzyme B” value with granzyme B is “little activity”. For the same molecule, the activity against trypsin result in the series with trypsin is given as “little activity”. Besides, the “activity against caspase 3” value on Caspase 3 [4] is recorded as “little activity”. The negative logarithm of the IC50 (pIC50) – broadly, the negative decadic logarithm of the IC50, by convention in mol/L – on Caspase 14 is 7.23; at Caspase 4 [5], 7.84; at Caspase 5 it was 7.97; at Caspase 3 [6], less than 5.00; at Caspase 6 [7], less than 5.00; at Caspase 7 [9], less than 5.00. Further, on Caspase 8 [10], the pIC50 is 8.48. Moreover, the “activity against cathepsin B” value in the series with cathepsin B is “little activity”. The “Protein Binding fraction unbound” value in series [8] came out at 0.420. The “aqueous stability (in words)” value in series [11] (acidic (pH 2)) is reported as “very stable”; in series [11] (basic (pH 8)), “moderate”; in series [11] (neutral (pH 7)), “very stable”. In addition, the “activity against caspase 7” value on Caspase 7 [12] was “little activity”.
